Data on 21 compounds can be found in ChEMBL document CHEMBL1121553, “Substituted 6,7-dihydroimidazo[1,2-a]purin-9(4H)-ones” (J Med Chem, 1980).

For assay [1], the system named is Rattus norvegicus. As to the kind of experiment: Antiallergic activity by passive cutaneous anaphylaxis test in ovalbumin sensitized male Harlan-Sprague-Dawley rats at 25 mg/kg oral dose (inactive). It is filed as functional, organism-based. The arrangement: dose 25 mg/kg. In outline:
(§1)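 Donor rats got egg albumin im (1 mg/rat) plus killed B. pertussis vaccine ip (2 × 10¹⁰ organisms/rat) and were bled 10–12 days later for IgE-rich antiserum. Recipient rats (100–150 g) were sensitized intradermally with 0.1 mL of 1:2.5 and 1:10 antiserum dilutions.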

The species entered for assay [2] is Cavia porcellus. The assay can be described thus: Evaluation of in vitro bronchodilator activity in isolated guinea pig tracheal spiral preparation. The class given is functional. The settings on record: Trachea. In outline:
(§2)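 Guinea pig tracheal spiral held under 1.0 g tension, equilibrated 90–120 min to maximal spontaneous tonus. One drug concentration per spiral, ≥3 trials per concentration. Relaxation was expressed as % of that produced by papaverine (10 µg/mL) in the same tissue. Concentrations are bath values in µg/mL; the 50%-relaxation concentration was obtained by regression.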

Assay [3] has as its system Rattus norvegicus. As to the kind of experiment: In vivo bronchodilator activity in methacholine (intravenous) induced bronchospasm in male Harlan-Sprague-Dawley rats when administered intraduodenally. It is filed as functional.
For assay [4], the species on record is Cavia porcellus. As to the kind of experiment: In vitro bronchodilator activity in isolated guinea pig tracheal spiral preparation. The class given is functional. To be noted: Trachea. In outline:
as §2

Assay [5] deals with Rattus norvegicus. As to the kind of experiment: Antiallergic activity by passive cutaneous anaphylaxis test in ovalbumin sensitized male Harlan-Sprague-Dawley rats administered perorally. To be noted: po. The class given is functional. The gist of the method:
as §1

For assay [6], the system named is Rattus norvegicus. The assay can be described thus: Antiallergic activity was evaluated by passive cutaneous anaphylaxis test in egg albumin sensitized male Harlan-Sprague-Dawley rats when administered perorally. It is filed as functional. To be noted: po. The gist of the method:
as §1

The test system of assay [7] is Rattus norvegicus. As to the kind of experiment: Antiallergic activity was evaluated by inhibition of allergen-induced bronchospasm in male Harlan-Wistar rats when administered intraduodenally 15 min prior to antigen challenge. The class given is functional. To be noted: intraduodenal.
In assay [8] the test system is Rattus norvegicus. The assay can be described thus: In vivo bronchodilator activity in methacholine (intravenous) induced bronchospasm in male Harlan-Sprague-Dawley rats when administered intraduodenally; statistically significant inhibition of < 50% at thr stated dose. It is filed as functional.
The test system of assay [9] is Rattus norvegicus. The assay can be described thus: Antiallergic activity by passive cutaneous anaphylaxis test in rats by intravenous administration. It is filed as functional. The gist of the method:
as §1

Assay [10] has as its system Rattus norvegicus. As to the kind of experiment: Antiallergic activity by passive cutaneous anaphylaxis test in rats by intraduodenal administration. It is filed as functional. In outline:
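Recipient male Harlan-Sprague-Dawley or Wistar rats (100–150 g) received 0.1 mL intradermal antiserum at 1:2.5 and 1:10. Donor antiserum came from rats given egg albumin 1 mg im plus killed B. pertussis 2 × 10¹⁰ ip, bled 10–12 days later. After 48 h, drug went intraduodenally under anesthesia, then iv egg albumin 25 mg/kg with Evans blue 25 mg/kg. Read-out was spot-diameter inhibition versus controls, ≥5 rats/dose; ED50 was estimated.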

In assay [11] the test system is Rattus norvegicus. The assay can be described thus: Percent inhibition of PCA reaction in anesthetized rats at 47.6 mg/kg oral administration for 24 hr r. It is filed as functional. In outline: (§3)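 Passive cutaneous anaphylaxis in anesthetized rats. Passive sensitization used intradermal IgE antiserum (1:2.5 and 1:10), with a 48-h latent period. Intraduodenal or oral dose is expressed as free-acid equivalent of the salt given. Rats were challenged at 15 min, 3, 6 or 24 h with iv egg albumin 25 mg/kg plus Evans blue 25 mg/kg. Inhibition was calculated from mean spot diameters versus vehicle controls, 10 animals per dose.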

Assay [12] is described as follows: Inhibition of rat lung cGMP-Phosphodiesterase.
Assay [13] relates to Rattus norvegicus. The assay can be described thus: Percent inhibition of PCA reaction in anesthetized rats after 11.7 mg/kg intraduodenal administration for 15 min. The class given is functional. The settings on record: 0.25 h. In outline: as §3
Assay [14] is filed under the species Rattus norvegicus. The assay can be described thus: Antiallergic activity by passive cutaneous anaphylaxis test in vitro in rats. The class given is functional. The gist of the method:
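Peritoneal mast cells were lavaged from male Harlan-Sprague-Dawley rats (200–300 g) with HBSS containing 0.1% albumin and 5 mM phosphate. Cells were sensitized with IgE antiserum plus heparin for 2 h at 37 °C, then challenged with egg albumin, drug added simultaneously. After 10 min, histamine was measured fluorimetrically; inhibition versus no-drug release, four trials per concentration.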

The test system of assay [15] is Rattus norvegicus. The assay can be described thus: Percent inhibition of PCA reaction in anesthetized rats at 47.6 mg/kg oral administration for 6 hr. The class given is functional. The gist of the method:
as §3

Assay [16] concerns Rattus norvegicus. As to the kind of experiment: Percent inhibition of PCA reaction in anesthetized rats at 47.6 mg/kg oral administration for 15 min. It is filed as functional. The settings on record: 0.25 h. The gist of the method: as §3
Assay [17] concerns Rattus norvegicus. The assay can be described thus: Percent inhibition of PCA reaction in anesthetized rats at 11.7 mg/kg intraduodenal administration for 3 hr.
Assay [18] has as its system Rattus norvegicus. As to the kind of experiment: Percent inhibition of PCA reaction in anesthetized rats at 47.6 mg/kg oral administration for 3 hr. It is filed as functional. In outline:
as §3

The species entered for assay [19] is Rattus norvegicus. As to the kind of experiment: Antiallergic activity in in vitro antigen-induced histamine release from isolated mast cells. The class given is functional, cell-based. In outline:
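Peritoneal lavage cells from male Harlan-Sprague-Dawley rats (200–300 g), collected in HBSS with 0.1% human albumin and 5 mM phosphate. Cells were sensitized 2 h at 37 °C in rat antiserum with heparin, then challenged with EA; drug was added together with antigen at several concentrations, 4 trials each. After 10 min, histamine was measured fluorimetrically and % inhibition calculated vs drug-free release.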

Assay [20] deals with Rattus norvegicus. The assay can be described thus: Antiallergic activity by passive cutaneous anaphylaxis test in ovalbumin sensitized male Harlan-Sprague-Dawley rats by oral dose. It is filed as functional. In outline:
as §1

≈ marks a conversion by molar mass, not a printed value. Calls of active or inactive are those of the source. The rule behind the calls is not given here.

`O=C1c2nc[nH]c2N(CC2CCCCC2)C2=NCCN12`: the ED50 (in general, the dose at which the effect has come halfway, by size or by number of responders) in the assay on Rattus norvegicus [1] is “inactive”. In addition, in the assay listed under Cavia porcellus [2], the half-maximal inhibitory concentration (IC50) (as a rule, the concentration needed to halve the response being measured) was determined as 10 µg/mL (≈ 36.6 µM).

As for `Oc1c2ncnc-2n(Cc2ccc(Cl)cc2)c2nccn12`, the ED50 in the assay with Rattus norvegicus [3] stood at 8.1 mg/kg. In the assay listed under Cavia porcellus [4], this compound came in with an IC50 of 4.1 µg/mL (≈ 13.7 µM).

For `O=C1c2nc[nH]c2N(Cc2ccccn2)C2=NCCN12`, the median effective dose (ED50) with Rattus norvegicus [5] was more than 25 mg/kg. Half-maximal inhibition in the assay filed under Cavia porcellus [4] (IC50) was put at 128 µg/mL (≈ 477 µM).

On to `Cc1nc2c(n1C)C(=O)N1CC(C)N=C1N2Cc1ccc(Cl)cc1` (stereo not drawn), for which the values for the median effective dose (ED50) with Rattus norvegicus [6], with Rattus norvegicus [7] and with Rattus norvegicus [3] were 38.7 mg/kg, 14.2 mg/kg and 7.5 mg/kg, respectively. Also, in the assay filed under Cavia porcellus [4], the concentration for half-maximal inhibition (IC50) was found to be 7.9 µg/mL (≈ 23 µM).

As for `CC(C)CN1C2=NCCN2C(=O)c2[nH]nnc21`, the median effective dose (ED50) with Rattus norvegicus [5] and with Rattus norvegicus [8] was more than 30 mg/kg throughout. In the assay filed under Cavia porcellus [4], this compound registered a half-maximal inhibitory concentration (IC50) of approximately 200 µg/mL (≈ 854 µM).

Consider `CC(C)CN1C2=NC(C)CN2C(=O)c2[nH]cnc21` (stereo not drawn), for which the ED50 with Rattus norvegicus [5] is more than 30 mg/kg. In addition, half-maximal inhibition in the assay listed under Cavia porcellus [4] (IC50) required 14 µg/mL (≈ 56.6 µM).

In the assay listed under Cavia porcellus [4], `O=C1c2[nH]cnc2N(Cc2ccccc2Cl)C2=NCCN12` showed an IC50 of 49 µg/mL (≈ 162 µM).

As for `Cn1c(=O)c2nc[nH]c2n(C)c1=O.O` [THEOPHYLLINE], the ED50 with Rattus norvegicus [9] was more than 7.9 mg/kg; with Rattus norvegicus [10], 11.7 mg/kg. In addition, the inhibition in vivo (usually the drop in the measured response relative to a control, in per cent) at 47.6 mg/kg with Rattus norvegicus [11] worked out at 0%; in the assay with Rattus norvegicus [15], 13%; in the assay with Rattus norvegicus [16], 51.9%; in the assay on Rattus norvegicus [18], 52.5%. Also, the affinity in assay [12] corresponds to a Ki of 1150 µM. Further, the inhibition in vivo at 11.7 mg/kg amounted to 42.4% with Rattus norvegicus [13] and 25.1% in the assay with Rattus norvegicus [17]. In addition, the figures for the half-maximal inhibitory concentration (IC50) in the assay filed under Rattus norvegicus [14] and in the assay listed under Cavia porcellus [2] were 2500 µM and 18.5 µg/mL, respectively.

As to `O=C([O-])c1cc(=O)c2c(OCC(O)COc3cccc4oc(C(=O)[O-])cc(=O)c34)cccc2o1.[Na+].[Na+]` [CROMOLYN SODIUM], in the assay with Rattus norvegicus [9], the 50% effect level (ED50) was put at a dose of 0.29 mg/kg. This compound also displayed a half-maximal inhibitory concentration (IC50) in the assay listed under Rattus norvegicus [19] of 8 µM.

With `O=C1c2nc[nH]c2N(Cc2ccccc2)C2=NCCN12`, the ED50 result with Rattus norvegicus [1] was “inactive”. The IC50 in the assay listed under Cavia porcellus [4] came out at 22.5 µg/mL (≈ 84.2 µM).

In the case of `CC1CN2C(=O)c3[nH]cnc3N(Cc3ccc(Cl)cc3)C2=N1` (stereo not drawn), the values for the 50% effective dose (ED50) in the assay with Rattus norvegicus [6], in the assay with Rattus norvegicus [7] and in the assay with Rattus norvegicus [3] were 10.6 mg/kg, 1.5 mg/kg and 2.1 mg/kg, respectively. This compound had an IC50 in the assay listed under Cavia porcellus [4] of 3.7 µg/mL (≈ 11.7 µM).

Consider `O=C1c2[nH]cnc2N(Cc2ccc(Cl)c(Cl)c2)C2=NCCN12`, for which the IC50 in the assay listed under Cavia porcellus [4] was found to be 12.5 µg/mL (≈ 37.2 µM).

In the assay listed under Cavia porcellus [4], `Cn1c(N)nc2c1C(=O)N1CCN=C1N2Cc1ccc(Cl)cc1` yielded an IC50 of 4.8 µg/mL (≈ 14.5 µM). This compound also returned a 50% effective dose (ED50) in the assay with Rattus norvegicus [8] of more than 30 mg/kg.

As for `Cc1nc2c([nH]1)C(=O)N1CCN=C1N2CC(C)C`, the 50% effect level in the assay on Rattus norvegicus [7] (ED50) was put at a dose of 5.4 mg/kg. 2.8 µg/mL (≈ 11.3 µM) corresponded to half-maximal inhibition in the assay filed under Cavia porcellus [4] (IC50).

Consider `Cc1nc2c([nH]1)N(Cc1ccc(Cl)cc1)C1=NCCN1C2=O`, for which it took a dose of 1.3 mg/kg to reach the 50% effect level in the assay on Rattus norvegicus [3] (ED50). In the assay filed under Cavia porcellus [4], this compound registered a 50% inhibitory concentration (IC50) of 5.3 µg/mL (≈ 16.8 µM).

Take `Cc1nc2c([nH]1)C(=O)N1CC(C)N=C1N2Cc1ccc(Cl)cc1` (stereo not drawn): the ED50 in the assay on Rattus norvegicus [6] was found to be 30.2 mg/kg; in the assay with Rattus norvegicus [7], 1.23 mg/kg; in the assay with Rattus norvegicus [3], 1 mg/kg. The compound also gave an IC50 in the assay filed under Cavia porcellus [4] of 4.4 µg/mL (≈ 13.3 µM).

In turn, `O=C1N2CCN=C2c2[nH]cnc2N1Cc1ccc(Cl)cc1` registered an ED50 in the assay with Rattus norvegicus [8] of more than 50 mg/kg.

Take `CCCCn1cnc2c1C(=O)N1CCN=C1N2Cc1ccc(Cl)cc1`: the IC50 in the assay listed under Cavia porcellus [4] is 15.5 µg/mL (≈ 43.3 µM). Further, the ED50 in the assay on Rattus norvegicus [8] is more than 10 mg/kg.

`Cn1cnc2c1C(=O)N1CCN=C1N2Cc1ccc(Cl)cc1`: in the assay on Rattus norvegicus [1], the ED50 result was “inactive”. The compound also registered a median effective dose (ED50) in the assay on Rattus norvegicus [3] of 8.8 mg/kg. Moreover, the IC50 in the assay listed under Cavia porcellus [4] came to 2.9 µg/mL (≈ 9.18 µM).

Regarding `C[C@H]1N=C2N(Cc3ccc(Cl)cc3)c3[nH]cnc3C(=O)N2[C@H]1C`, the values for the ED50 with Rattus norvegicus [6], in the assay with Rattus norvegicus [7] and with Rattus norvegicus [3] were 28.5 mg/kg, 1.7 mg/kg and 3 mg/kg, respectively. In the assay filed under Cavia porcellus [4], this compound registered an IC50 of 0.7 µg/mL (≈ 2.12 µM).

For `CC(C)CN1C2=NCCN2C(=O)c2[nH]cnc21`, the median effective dose (ED50) with Rattus norvegicus [20] was more than 25 mg/kg. Besides, in the assay listed under Cavia porcellus [4], the midpoint of inhibition, the IC50, lay at 6.3 µg/mL (≈ 27 µM).
